One series has as its system Human alphaherpesvirus 1. As to the kind of experiment: In vitro antiviral activity (virus ratings (VR)) determined by comparing CPE development in drug-treated cells (T) and HSV-1 virus control cells. It counts as functional.
For series [1], the system named is L1210. Put plainly: In vitro antitumor activity in the culture media (that produced 50% inhibition of the L1210 leukemia cell growth as compared to the untreated cells); b=Inactive at 10E-4 M. It counts as functional, cell-based. To be noted: Mus musculus. In a few lines:
(§1)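 L1210 leukemia and P388 lymphoid neoplasm cells kept in RPMI-1640 with 10% heat-inactivated fetal calf serum. Seeded at 5 × 10⁴ cells/mL, then grown 48 h at 37 °C with compound at 4-5 log doses. Growth counted by Coulter counter and expressed as % of control tubes. ID50 is the dose giving 50% growth inhibition.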

Series [2] deals with Vesicular stomatitis virus. As to the kind of experiment: In vitro antiviral activity (virus ratings (VR)) determined by comparing CPE development in drug-treated cells (T) and VSV virus control cells. The series is classed as functional.
Series [3] has as its system Human respirovirus 3. As to the kind of experiment: In vitro antiviral activity (virus ratings (VR)) determined by comparing CPE development in drug-treated cells (T) and Parainfluenza type 3 virus control cells. The series is classed as functional.
The test system of series [4] is P388. As to the kind of experiment: In vitro antitumor activity in the culture media (that produced 50% inhibition of the P388 leukemia cell growth as compared to the untreated cells); b=Inactive at 10E-4 M. It counts as functional, cell-based. To be noted: Mus musculus. The procedure, abridged:
as §1

The next series relates to Vaccinia virus. As to the kind of experiment: In vitro antiviral activity (virus ratings (VR)) determined by comparing CPE development in drug-treated cells (T) and Vaccinia virus control cells. The series is classed as functional, Orthopoxvirus vaccinia.
Series [5] has as its system Vesicular stomatitis virus. As to the kind of experiment: In vitro antiviral activity (virus ratings (VR)) determined by comparing CPE development in drug-treated cells (T) and Vesicular stomatitis virus control cells. It counts as functional.
For series [6], the system named is P388. As to the kind of experiment: In vitro antitumor activity in the culture media (that produced 50% inhibition of the P388 leukemia cell growth as compared to the untreated cells). The series is classed as functional. To be noted: Mus musculus, read-out: ID50 (the source's name). In a few lines: (§2)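 L1210 or P388 cells kept in RPMI-1640 with 10% heat-inactivated fetal calf serum and seeded in tubes at 5 × 10⁴ cells/mL. Grown with compound at 4-5 log doses for 48 h at 37 °C. Cells counted electronically, growth expressed as % of untreated control tubes, and the dose giving 50% growth inhibition (ID₅₀) determined.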

The test system of series [7] is L1210. Put plainly: In vitro antitumor activity in the culture media (that produced 50% inhibition of the L1210 leukemia cell growth as compared to the untreated cells). To be noted: Mus musculus, read-out: ID50 (the source's name). The series is classed as functional. The procedure, abridged: as §2
Series [8] in a line: Toxic level was evaluated; None. The series is classed as ADME.
The test system of series [9] is P388. Put plainly: In vitro antitumor activity in the culture media (that produced 50% inhibition of the P388 leukemia cell growth as compared to the untreated cells); b=Inactive at 10E-4. The series is classed as functional, cell-based. The settings on record: Mus musculus. In a few lines: as §1
The test system of series [10] is L1210. Put plainly: In vitro antitumor activity in the culture media (that produced 50% inhibition of the L1210 leukemia cell growth as compared to the untreated cells); Inhibition at 10E-5. It counts as functional, Mus musculus.
The subject of series [11] is Human respirovirus 3. As to the kind of experiment: In vitro antiviral activity (virus ratings (VR)) determined by comparing CPE development in drug-treated cells (T) and Parainfluenza type 3 virus control cells. It counts as functional.
Series [12] relates to P388. Put plainly: In vitro antitumor activity in the culture media (that produced 50% inhibition of the P388 leukemia cell growth as compared to the untreated cells); Inhibition at 10E-5. The series is classed as functional, Mus musculus.
The subject of series [13] is P388. Put plainly: In vitro antitumor activity in the culture media (that produced 50% inhibition of the P388 leukemia cell growth as compared to the untreated cells); Inhibition at 10E-4. The series is classed as functional, Mus musculus.

The structures appear in SMILES notation. pIC50: −log10 of the molar value. Activity calls are given as the source filed them. The rule behind the calls is not given here.

As to `Nc1cc2c(ncn2C2O[C@H](CO)[C@@H](O)[C@H]2O)c(=O)n1N` (some centres not stated), the Virus rating amounted to 0.25 in the series on Human alphaherpesvirus 1, 0.45 in series [2], 0.3 with Human respirovirus 3 [3] and 1.25 in the series on Vaccinia virus. Further, the ID50 entry with L1210 [1] and in the series on P388 [4] was “Inactive at 10^-4M” in each case.
In the case of `Nc1cc2c(ncn2[C@@H]2O[C@H](CO)[C@@H](O)[C@H]2O)c(=O)[nH]1`, the Virus rating in the series on Human alphaherpesvirus 1 amounted to 1.4; in series [5], 1.5; with Human respirovirus 3 [3] it was 1.18; in the series with Vaccinia virus it was 1.5. Also, the pIC50 with P388 [6] was 4.80; in the series on L1210 [7] it was 4.74.
Take `Nc1cc2c(ncn2[C@@H]2O[C@@H]3COP(=O)(O)O[C@H]3[C@H]2O)c(O)n1`: the Virus rating in the series on Human alphaherpesvirus 1 was found to be 1.02; in series [5], 1; in the series on Human respirovirus 3 [3], 0.62; with Vaccinia virus it was 1.15. In addition, the pIC50 in the series with P388 [6] was 4.35; in the series on L1210 [7] it was 5.39.
Consider `NNc1cc2ncnc-2c(O)n1N`, for which the Virus rating in the series on Human alphaherpesvirus 1 stood at 0.05; in series [5], 0; with Human respirovirus 3 [3] it was 0.03; in the series on Vaccinia virus it was 0.15. In addition, the pIC50 with P388 [6] is 4.21; with L1210 [7], 4.46.
For the compound `Nc1cc2c(ncn2[C@H]2C[C@H](O)[C@@H](CO)O2)c(O)n1`, the Virus rating in the series on Human alphaherpesvirus 1 is on record as 1.28; in series [5] it was 1.03; in the series with Human respirovirus 3 [3], 1.45; in the series on Vaccinia virus it was 1.72. Moreover, the pIC50 with P388 [6] was 4.38; with L1210 [7] it was 4.70. Besides, in [8], the Toxic level result was “Not Active”.
Regarding `NC(=O)c1ncn([C@@H]2O[C@H](CO)[C@@H](O)[C@H]2O)n1` [RIBAVIRIN], the Virus rating in the series with Human alphaherpesvirus 1 was determined as 0.6; in series [5], 0.8; with Human respirovirus 3 [3], 1.3; with Vaccinia virus, 1.2. For the same compound, the Toxic level result in series [8] is “Not Active”.
Consider `Nc1cc2c(ncn2[C@@H]2C[C@H](O)[C@@H](CO)O2)c(O)n1`, for which the Virus rating with Human alphaherpesvirus 1 was found to be 1; in series [5], 0.8; in the series on Human respirovirus 3 [3] it was 0.7; in the series with Vaccinia virus, 1.65. Also, the ID50 result with P388 [9] was “Inactive at 10^-4M”. Besides, the Inhibition (usually the drop in the measured response relative to a control, in per cent) in the series on L1210 [10] is 45%. In addition, the Toxic level result in [8] was “Not Active”.
For `Nc1cc2ncn([C@H]3C[C@H](O)[C@@H](CO)O3)c2c(O)n1`, the Virus rating in the series with Human alphaherpesvirus 1 was found to be 0.8; in series [5], 1.06; in the series on Human respirovirus 3 [11] it was 0.92; in the series on Vaccinia virus, 1.42. Further, the ID50 result in the series with L1210 [1] and with P388 [4] was “Inactive at 10^-4M” each time. The Toxic level entry in [8] is “Not Active”.
Take `Nc1cc2ncn([C@@H]3C[C@H](O)[C@@H](CO)O3)c2c(O)n1`: the Virus rating in the series on Human alphaherpesvirus 1 is recorded as 0.3; in [5], 0.35; in the series with Human respirovirus 3 [3], 0.22; in the series on Vaccinia virus, 1.18. In the series with L1210 [7], the pIC50 was 4.10. In the series on P388 [12], the Inhibition was 31%.
Turning to `Nc1cc2[nH]cnc2c(=O)[nH]1` [DEZAGUANINE], the Virus rating with Human alphaherpesvirus 1 was 1.4; in series [5], 1.55; in the series with Human respirovirus 3 [11], 0.98; with Vaccinia virus, 1.55. The same compound showed an Inhibition in the series on P388 [13] of 39%. Moreover, the pIC50 in the series with L1210 [7] was 4.21.

The values are drawn from ChEMBL document CHEMBL1122625, “Synthesis and antiviral/antitumor activities of certain 3-deazaguanine nucleosides and nucleotides” (J Med Chem, 1984).
